Measurements from paper PMC5481492 (Chemico-biological interactions, 2016).
Read-outs that look alike come from different tables or passages of the source. Each block holds one compound with its values, some of them ahead of it.

Columns and labels:
[1] = molecular target: T1, horse liver ADH1E S48T/F93A (Equus caballus, UniProt P00327, F94A/S49T); experiment: Inhibition of ethanol oxidation, S48T/F93A enzyme; type: biochemical
[2] = molecular target: T2, horse liver ADH1E (EqADH1E), wild-type (Equus caballus, UniProt P00327); conditions: cited from earlier work
T2 sequence (P00327 whole entry): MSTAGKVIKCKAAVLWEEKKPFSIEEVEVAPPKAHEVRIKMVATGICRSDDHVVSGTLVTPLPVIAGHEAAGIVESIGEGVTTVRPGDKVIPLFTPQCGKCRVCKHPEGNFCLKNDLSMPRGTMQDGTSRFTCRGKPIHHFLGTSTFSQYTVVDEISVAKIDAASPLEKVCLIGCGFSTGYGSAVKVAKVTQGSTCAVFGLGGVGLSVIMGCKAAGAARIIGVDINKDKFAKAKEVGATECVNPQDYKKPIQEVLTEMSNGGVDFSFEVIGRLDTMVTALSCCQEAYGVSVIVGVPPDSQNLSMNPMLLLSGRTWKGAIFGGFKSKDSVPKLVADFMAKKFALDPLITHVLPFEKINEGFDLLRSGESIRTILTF

[3] = molecular target: T1, horse liver ADH1E S48T/F93A; experiment: Transient; type: biochemical; conditions: pH 8.0, 25 °C; 2 mM NAD+ (oxidation) or stoichiometric NADH (reduction)
Outline: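 Stopped-flow (three-syringe, 2.5 ms dead time) at 25 °C in 33 mM sodium phosphate, 0.25 mM EDTA, pH 8.0. Enzyme at 6–15 μN (active sites) was mixed with 2 mM NAD⁺ and varied alcohol (oxidation), or with NADH equal to the enzyme concentration and varied carbonyl compound (reduction). A328 bursts (Δε 5500 M⁻¹cm⁻¹) were fitted as first-order; rate constants were analysed against substrate concentration.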

horse liver ADH1E F93A [4] = molecular target: T3, horse liver ADH1E F93A (Equus caballus, UniProt P00327, F94A); experiment: Transient; type: biochemical; conditions: for K m (transient reaction) / k max (transient oxidation): pH 8.0, 25 °C, 2 mM NAD+
T3 sequence (P00327 whole entry F94A): as the sequence (P00327 whole entry) above, with F94A counted along it

[5] = molecular target: T2, horse liver ADH1E (EqADH1E), wild-type; conditions: value in parentheses; cited from earlier work
horse liver ADH1E S48T [6] = molecular target: T4, horse liver ADH1E S48T (Equus caballus, UniProt P00327, S49T); experiment: Steady-state kinetics, S48T enzyme; type: biochemical; conditions: for Michaelis constant for coenzyme (Ka NAD+, Kq NADH) / Ki / Turnover number (V1/Et ethanol oxidation, V2/Et acetaldehyde reduction): pH 8.0, 25 °C; for Michaelis constant for coenzyme (Ka NAD+, Kq NADH): both substrates varied; for Ki: read-out: Inhibition constant for coenzyme (Kia NAD+, Kiq NADH); for Ratio of V/Km for (R)- to (S)-enantiomers: enantioselectivity
T4 sequence (P00327 whole entry S49T): as the sequence (P00327 whole entry) above, with S49T counted along it

horse liver ADH1E S48A = horse liver ADH1E S48A (Equus caballus, UniProt P00327, S49A); experiment: Steady-state kinetics, S48A enzyme; type: biochemical; conditions: pH 8.0, 25 °C; for Michaelis constant for coenzyme (Ka NAD+, Kq NADH): both substrates varied; for Ki: read-out: Inhibition constant for coenzyme (Kia NAD+, Kiq NADH)
Sequence of horse liver ADH1E S48A (P00327 whole entry S49A): as the sequence (P00327 whole entry) above, with S49A counted along it

horse liver ADH1E F93A [7] = molecular target: T3, horse liver ADH1E F93A; experiment: Steady-state kinetics, F93A enzyme; type: biochemical; conditions: for Michaelis constant for coenzyme (Ka NAD+, Kq NADH): both substrates varied; for Ki: read-out: Inhibition constant for coenzyme (Kia NAD+, Kiq NADH); for Ratio of V/Km for (R)- to (S)-enantiomers: enantioselectivity
[8] = molecular target: T1, horse liver ADH1E S48T/F93A; experiment: Steady-state kinetics, S48T/F93A enzyme; type: biochemical; conditions: for Michaelis constant for coenzyme (Ka NAD+, Kq NADH) / Ki / Turnover number (V1/Et ethanol oxidation, V2/Et acetaldehyde reduction): pH 8.0, 25 °C; for Michaelis constant for coenzyme (Ka NAD+, Kq NADH): both substrates varied; for Ki: read-out: Inhibition constant for coenzyme (Kia NAD+, Kiq NADH); for Increase of the R/S ratio (inversion of enantioselectivity) as compared to wild-type enzyme: S48T/F93A relative to wild-type; for Ratio of V/Km for (R)- to (S)-enantiomers: enantioselectivity
[9] = molecular target: T2, horse liver ADH1E (EqADH1E), wild-type; conditions: pH 8.0, 25 °C; cited from earlier work
horse liver ADH1E F93A [10] = molecular target: T3, horse liver ADH1E F93A; conditions: cited from earlier work; for Substrate deuterium isotope effect on k max: value in brackets
[11] = molecular target: T2, horse liver ADH1E (EqADH1E), wild-type; experiment: Steady-state kinetics, wild-type enzyme; type: biochemical; conditions: enantioselectivity
horse liver ADH1E S48T [12] = molecular target: T4, horse liver ADH1E S48T; experiment: Inhibition of ethanol oxidation, S48T enzyme; type: biochemical
horse liver ADH1E F93A [13] = molecular target: T3, horse liver ADH1E F93A; experiment: Inhibition of ethanol oxidation, F93A enzyme; type: biochemical
[14] = molecular target: T2, horse liver ADH1E (EqADH1E), wild-type; conditions: pH 8.5, 25 °C, cited from earlier work
[15] = competitive against ethanol, pH 8.0, 25 °C

T1 sequence (P00327 whole entry S49T/F94A): as the sequence (P00327 whole entry) above, with S49T, F94A counted along it

Structure (SMILES): c1cn[nH]c1 [Pyrazole, pyrazole]
Type of inhibition [1]: competitive inhibitor against varied concentrations of ethanol | Ki [1, 15]: 8.1 µM | Ki [2]: 0.2 µM

Structure (SMILES): NC(=O)c1ccc[n+]([C@@H]2O[C@H](COP(=O)([O-])OP(=O)(O)OC[C@H]3O[C@@H](n4cnc5c(N)ncnc54)[C@H](O)[C@@H]3O)[C@@H](O)[C@H]2O)c1 [NAD^+]
Michaelis constant for coenzyme (Ka NAD+, Kq NADH) (horse liver ADH1E S48T [6]): 11 µM | Ki (horse liver ADH1E S48T [6]): 15 µM | Michaelis constant for coenzyme (Ka NAD+, Kq NADH) (horse liver ADH1E S48A): 200 µM | Ki (horse liver ADH1E S48A): 110 µM | Michaelis constant for coenzyme (Ka NAD+, Kq NADH) (horse liver ADH1E F93A [7]; pH 8.0, 25 °C): 3.3 µM | Ki (horse liver ADH1E F93A [7]; pH 8.0, 25 °C): 44 µM | Michaelis constant for coenzyme (Ka NAD+, Kq NADH) [8]: 4.4 µM | Ki [8]: 33 µM | Michaelis constant for coenzyme (Ka NAD+, Kq NADH) [9]: 3.9 µM

Structure (SMILES): OCc1ccccc1 [Benzyl alcohol, benzyl alcohol]
K m (transient reaction) [3]: 15 mM | k max (transient oxidation or reduction) [3]: 78 s⁻¹ | k max (transient oxidation or reduction) (horse liver ADH1E F93A [10]): 3.3 s⁻¹ | Substrate deuterium isotope effect on k max (horse liver ADH1E F93A [10]): 4.0 | K m (transient reaction) [5]: 0.03 mM | k max (transient oxidation or reduction) [5]: 24 s⁻¹

Structure (SMILES): NC(=O)C1=CN([C@@H]2O[C@H](COP(=O)(O)OP(=O)(O)OC[C@H]3O[C@@H](n4cnc5c(N)ncnc54)[C@H](O)[C@@H]3O)[C@@H](O)[C@H]2O)C=CC1 [NADH]
Michaelis constant for coenzyme (Ka NAD+, Kq NADH) (horse liver ADH1E S48T [6]): 6.3 µM | Ki (horse liver ADH1E S48T [6]): 0.57 µM | Michaelis constant for coenzyme (Ka NAD+, Kq NADH) (horse liver ADH1E S48A): 44 µM | Ki (horse liver ADH1E S48A): 21 µM | Michaelis constant for coenzyme (Ka NAD+, Kq NADH) (horse liver ADH1E F93A [7]; pH 8.0, 25 °C): 1.9 µM | Ki (horse liver ADH1E F93A [7]; pH 8.0, 25 °C): 0.036 µM | Michaelis constant for coenzyme (Ka NAD+, Kq NADH) [8]: 5.0 µM | Ki [8]: 0.054 µM | Rate constant for binding of NADH (horse liver ADH1E F93A [4]; transient kinetics, stated in a paragraph on the F93A and S48T/F93A enzymes): 1e+07 M⁻¹ s⁻¹ | Michaelis constant for coenzyme (Ka NAD+, Kq NADH) [9]: 5.8 µM

Structure (SMILES): OCc1c(F)c(F)c(F)c(F)c1F [pentafluorobenzyl alcohol, 2,3,4,5,6-pentafluorobenzyl alcohol]
Ki (horse liver ADH1E S48T [12]): 740 µM | Ki (horse liver ADH1E F93A [13]): 51 µM | Ki [1]: > 10000 µM | Ki [2, 15]: 0.52 µM

Structure (SMILES): CCO [ethanol]
Turnover number (V1/Et ethanol oxidation, V2/Et acetaldehyde reduction) (horse liver ADH1E S48T [6]): 1.7 s⁻¹ | Turnover number (V1/Et ethanol oxidation, V2/Et acetaldehyde reduction) (horse liver ADH1E S48A): 0.01 s⁻¹ | Catalytic efficiency (V1/EtKb, V2/EtKp) (horse liver ADH1E F93A [7]; pH 8.0, 25 °C): 1.7 mM⁻¹ s⁻¹ | Turnover number (V1/Et ethanol oxidation, V2/Et acetaldehyde reduction) (horse liver ADH1E F93A [7]; pH 8.0, 25 °C): 0.35 s⁻¹ | Turnover number (V1/Et ethanol oxidation, V2/Et acetaldehyde reduction) [8]: 0.29 s⁻¹ | K m (transient reaction) [3]: 38 mM | k max (transient oxidation or reduction) [3]: 72 s⁻¹ | K m (transient reaction) (horse liver ADH1E F93A [4]): 26 mM | k max (transient oxidation) (horse liver ADH1E F93A [4]): 22 s⁻¹ | Catalytic efficiency (V1/EtKb, V2/EtKp) [9]: 10 mM⁻¹ s⁻¹ | Turnover number (V1/Et ethanol oxidation, V2/Et acetaldehyde reduction) [9]: 3.5 s⁻¹ | K m (transient reaction) [5]: 4.1 mM | k max (transient oxidation or reduction) [5]: 180 s⁻¹

Structure (SMILES): OCC(F)(F)F [trifluoroethanol, 2,2,2-trifluoroethanol]
Ki (horse liver ADH1E S48T [12]): 98 µM | Ki (horse liver ADH1E F93A [13]): 53 µM | Ki [1]: 600 µM | Type of inhibition [1]: uncompetitive inhibitor against varied concentrations of NAD^+ | Ki [2, 15]: 8.4 µM

Structure (SMILES): CC=O [acetaldehyde]
Turnover number (V1/Et ethanol oxidation, V2/Et acetaldehyde reduction) (horse liver ADH1E S48T [6]): 20 s⁻¹ | Turnover number (V1/Et ethanol oxidation, V2/Et acetaldehyde reduction) (horse liver ADH1E S48A): 0.29 s⁻¹ | Turnover number (V1/Et ethanol oxidation, V2/Et acetaldehyde reduction) (horse liver ADH1E F93A [7]; pH 8.0, 25 °C): 20 s⁻¹ | Turnover number (V1/Et ethanol oxidation, V2/Et acetaldehyde reduction) [8]: 35 s⁻¹ | K m (transient reaction) [3]: 150 mM | k max (transient oxidation or reduction) [3]: 58 s⁻¹ | Turnover number (V1/Et ethanol oxidation, V2/Et acetaldehyde reduction) [9]: 47 s⁻¹ | K m (transient reaction) [5]: 2.1 mM | k max (transient oxidation or reduction) [5]: 390 s⁻¹

Structure (SMILES): CCC(C)=O [2-Butanone, 2-butanone]
Km ([8]; ketone reduction, 0.1 mM NADH): 12.7 ± 0.9 mM | V2/Et ([8]; ketone reduction, 0.1 mM NADH): 0.081 ± 0.002 s⁻¹ | K m (transient reaction) [3]: 29 mM | k max (transient oxidation or reduction) [3]: 0.14 s⁻¹ | k max (transient oxidation or reduction) [5]: 0.12 s⁻¹ | Binding rate constant k−6 ([14]; (pro-R)-2-butanone pathway): 6.5 M⁻¹ s⁻¹ | Dissociation rate constant k6 ([14]; (pro-R)-2-butanone pathway): 4.3 s⁻¹ | Binding rate constant k−6 ([14]; (pro-S)-2-butanone pathway): 180 M⁻¹ s⁻¹ | Dissociation rate constant k6 ([14]; (pro-S)-2-butanone pathway): 2.5 s⁻¹

Structure (SMILES): O=Cc1ccccc1 [Benzaldehyde, benzaldehyde]
K m (transient reaction) [3]: 0.26 mM | k max (transient oxidation or reduction) [3]: 0.67 s⁻¹ | k max (transient oxidation or reduction) (horse liver ADH1E F93A [10]): 2.2 s⁻¹ | Substrate deuterium isotope effect on k max (horse liver ADH1E F93A [10]): 3.4 | K m (transient reaction) [5]: 0.49 mM | k max (transient oxidation or reduction) [5]: 320 s⁻¹

Structure (SMILES): OCC(F)(F)C(F)(F)C(F)(F)F [heptafluorobutanol]
Ki [1, 15]: 53 µM | Ki [2]: 5.3 µM

Now from value to compound, other results behind:

K m (transient reaction) [3]: 4.9 mM | k max (transient oxidation or reduction) [3]: 16 s⁻¹ | K m (transient reaction) (horse liver ADH1E F93A [4]): 1.3 mM | k max (transient oxidation) (horse liver ADH1E F93A [4]): 29 s⁻¹
Structure (SMILES): CC[C@H](C)O [(S)-2-Butanol, (S)-2-butanol]
k max (transient oxidation or reduction) [5]: 2.5 s⁻¹

Ratio of V/Km for (R)- to (S)-enantiomers [11]: 0.067 | Ratio of V/Km for (R)- to (S)-enantiomers (horse liver ADH1E F93A [7]): 0.34 | Increase of the R/S ratio (inversion of enantioselectivity) as compared to wild-type enzyme [8]: 190 fold | Ratio of V/Km for (R)- to (S)-enantiomers [8]: 13.
Structure (SMILES): CC(O)c1ccccc1 (stereo not shown) [sec-Phenethyl alcohol, sec-phenethyl alcohol]

Ratio of V/Km for (R)- to (S)-enantiomers [11]: 0.45 | Ratio of V/Km for (R)- to (S)-enantiomers (horse liver ADH1E S48T [6]): 0.88 | Ratio of V/Km for (R)- to (S)-enantiomers (horse liver ADH1E F93A [7]): 1.1 | Increase of the R/S ratio (inversion of enantioselectivity) as compared to wild-type enzyme [8]: 10 fold | Ratio of V/Km for (R)- to (S)-enantiomers [8]: 4.3
Structure (SMILES): CCC(C)O (stereo not shown) [2-Butanol, 2-butanol]

Ratio of V/Km for (R)- to (S)-enantiomers [11]: 0.0034 | Ratio of V/Km for (R)- to (S)-enantiomers (horse liver ADH1E S48T [6]): 0.023 | Ratio of V/Km for (R)- to (S)-enantiomers (horse liver ADH1E F93A [7]): 0.62 | Increase of the R/S ratio (inversion of enantioselectivity) as compared to wild-type enzyme [8]: 590 fold | Ratio of V/Km for (R)- to (S)-enantiomers [8]: 2.0
Structure (SMILES): CCCCCCC(C)O (stereo not shown) [2-Octanol, 2-octanol]

K m (transient reaction) [3]: 26 mM | k max (transient oxidation or reduction) [3]: 130 s⁻¹ | K m (transient reaction) (horse liver ADH1E F93A [4]): 1.2 mM | k max (transient oxidation) (horse liver ADH1E F93A [4]): 44 s⁻¹
Structure (SMILES): CC[C@@H](C)O [(R)-2-Butanol, (R)-2-butanol]
k max (transient oxidation or reduction) [5]: 15 s⁻¹
